Results taken from ChEMBL document CHEMBL5678818, “Discovery of potent SOS1 inhibitors that block RAS activation via disruption of the RAS-SOS1 interaction” (Proc Natl Acad Sci U S A, 2019).
Activity calls are given as the source filed them. The calls are words filed in the database; no cut-off is given here.

Columns and labels:
K562 = assay: Effect on total ERK level in human K562 cells incubated for 60 mins by HTRF analysis; format: functional, cell-based
Summary of the method: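 K-562 cells (wild-type KRAS) were sourced from ATCC. Cells were incubated with compound for 60 min, and total ERK was quantified alongside pERK.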

Homo sapiens = organism: Homo sapiens; assay: Inhibition of N-terminal His10-tagged 15N-labeled recombinant human KRAS G12C/C118S mutant (1 to 169 residues) expressed in Escherichia coli/N-terminal His10-tagged wild-type recombinant human SOS1 catalytic domain (564 to 1049 residues) expressed in Escherichia coli protein-protein interaction at 1 mM incubated for 30 mins by 2D-NMR analysis
[1] = target: Tyrosine-protein kinase ABL1 (Homo sapiens) (UniProt P00519); assay: Inhibition of nonphosphorylated ABL1 (unknown origin) assessed as residual activity at 100 nM by KINOMEscan analysis relative to control
Chain of Tyrosine-protein kinase ABL1 (Homo sapiens) (P00519 whole entry): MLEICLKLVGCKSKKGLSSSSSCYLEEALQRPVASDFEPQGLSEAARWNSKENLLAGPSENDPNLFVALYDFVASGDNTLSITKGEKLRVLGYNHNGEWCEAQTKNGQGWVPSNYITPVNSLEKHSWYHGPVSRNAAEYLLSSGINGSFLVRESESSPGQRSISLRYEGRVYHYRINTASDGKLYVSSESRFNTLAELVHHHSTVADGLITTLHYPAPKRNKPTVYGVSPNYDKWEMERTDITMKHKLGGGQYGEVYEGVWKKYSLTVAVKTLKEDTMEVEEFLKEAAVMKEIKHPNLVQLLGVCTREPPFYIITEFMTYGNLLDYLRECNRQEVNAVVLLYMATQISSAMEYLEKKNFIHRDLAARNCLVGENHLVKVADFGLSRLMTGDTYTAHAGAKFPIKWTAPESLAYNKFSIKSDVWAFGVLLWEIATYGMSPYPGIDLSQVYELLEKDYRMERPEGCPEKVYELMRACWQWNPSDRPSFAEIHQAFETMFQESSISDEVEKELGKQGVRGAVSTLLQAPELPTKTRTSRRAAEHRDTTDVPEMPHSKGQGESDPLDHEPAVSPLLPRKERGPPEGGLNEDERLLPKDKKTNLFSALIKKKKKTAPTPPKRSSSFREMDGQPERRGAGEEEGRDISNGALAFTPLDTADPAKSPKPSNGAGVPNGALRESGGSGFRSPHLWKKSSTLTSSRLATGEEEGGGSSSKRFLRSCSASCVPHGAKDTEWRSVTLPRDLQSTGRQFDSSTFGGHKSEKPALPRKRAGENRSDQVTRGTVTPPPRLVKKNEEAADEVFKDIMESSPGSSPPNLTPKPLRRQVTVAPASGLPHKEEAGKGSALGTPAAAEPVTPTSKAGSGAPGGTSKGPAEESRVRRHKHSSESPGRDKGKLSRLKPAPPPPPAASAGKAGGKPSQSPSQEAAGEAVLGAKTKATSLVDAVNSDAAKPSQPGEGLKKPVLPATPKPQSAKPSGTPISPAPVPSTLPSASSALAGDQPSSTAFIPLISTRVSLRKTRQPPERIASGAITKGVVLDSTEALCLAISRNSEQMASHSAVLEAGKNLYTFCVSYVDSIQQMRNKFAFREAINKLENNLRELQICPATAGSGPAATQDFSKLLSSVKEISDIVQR

[2] = target: T1, Serine/threonine-protein kinase 17B (Homo sapiens) (UniProt O94768); assay: Inhibition of DRAK2 (unknown origin) assessed as residual activity at 100 nM by KINOMEscan analysis relative to control
T1 sequence (whole entry): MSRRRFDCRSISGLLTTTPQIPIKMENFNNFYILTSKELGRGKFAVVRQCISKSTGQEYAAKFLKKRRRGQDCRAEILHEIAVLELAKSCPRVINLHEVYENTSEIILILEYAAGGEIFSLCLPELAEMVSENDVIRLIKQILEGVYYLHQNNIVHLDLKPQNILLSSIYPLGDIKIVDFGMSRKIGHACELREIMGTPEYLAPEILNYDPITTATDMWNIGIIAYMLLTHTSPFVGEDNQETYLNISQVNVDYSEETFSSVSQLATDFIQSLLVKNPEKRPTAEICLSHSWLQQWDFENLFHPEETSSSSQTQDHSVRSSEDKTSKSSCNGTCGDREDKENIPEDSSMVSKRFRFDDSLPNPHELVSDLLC

[3] = target: T2, Dual specificity tyrosine-phosphorylation-regulated kinase 2 (Homo sapiens) (UniProt Q92630); assay: Inhibition of DYRK2 (unknown origin) assessed as residual activity at 100 nM by KINOMEscan analysis relative to control
T2 sequence (whole entry): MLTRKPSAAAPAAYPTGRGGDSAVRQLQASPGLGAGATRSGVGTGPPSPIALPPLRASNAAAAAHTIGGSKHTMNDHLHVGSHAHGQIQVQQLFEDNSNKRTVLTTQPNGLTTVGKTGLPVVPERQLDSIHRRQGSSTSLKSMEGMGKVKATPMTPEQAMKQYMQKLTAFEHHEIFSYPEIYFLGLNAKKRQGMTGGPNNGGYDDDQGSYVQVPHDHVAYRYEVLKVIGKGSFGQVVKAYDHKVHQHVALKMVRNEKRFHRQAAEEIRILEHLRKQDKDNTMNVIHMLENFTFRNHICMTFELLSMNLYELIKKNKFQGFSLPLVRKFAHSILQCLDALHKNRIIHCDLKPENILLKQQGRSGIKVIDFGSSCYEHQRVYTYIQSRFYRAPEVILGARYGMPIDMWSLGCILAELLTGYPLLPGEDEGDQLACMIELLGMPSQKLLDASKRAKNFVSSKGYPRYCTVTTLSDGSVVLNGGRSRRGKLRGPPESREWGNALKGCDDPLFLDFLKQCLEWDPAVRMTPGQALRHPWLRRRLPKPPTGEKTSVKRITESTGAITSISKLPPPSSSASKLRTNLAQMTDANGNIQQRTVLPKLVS

[4] = target: Receptor tyrosine-protein kinase erbB-2 (Homo sapiens) (UniProt P04626); assay: Inhibition of ERBB2 (unknown origin) assessed as residual activity at 100 nM by KINOMEscan analysis relative to control
Chain of Receptor tyrosine-protein kinase erbB-2 (Homo sapiens) (P04626 whole entry): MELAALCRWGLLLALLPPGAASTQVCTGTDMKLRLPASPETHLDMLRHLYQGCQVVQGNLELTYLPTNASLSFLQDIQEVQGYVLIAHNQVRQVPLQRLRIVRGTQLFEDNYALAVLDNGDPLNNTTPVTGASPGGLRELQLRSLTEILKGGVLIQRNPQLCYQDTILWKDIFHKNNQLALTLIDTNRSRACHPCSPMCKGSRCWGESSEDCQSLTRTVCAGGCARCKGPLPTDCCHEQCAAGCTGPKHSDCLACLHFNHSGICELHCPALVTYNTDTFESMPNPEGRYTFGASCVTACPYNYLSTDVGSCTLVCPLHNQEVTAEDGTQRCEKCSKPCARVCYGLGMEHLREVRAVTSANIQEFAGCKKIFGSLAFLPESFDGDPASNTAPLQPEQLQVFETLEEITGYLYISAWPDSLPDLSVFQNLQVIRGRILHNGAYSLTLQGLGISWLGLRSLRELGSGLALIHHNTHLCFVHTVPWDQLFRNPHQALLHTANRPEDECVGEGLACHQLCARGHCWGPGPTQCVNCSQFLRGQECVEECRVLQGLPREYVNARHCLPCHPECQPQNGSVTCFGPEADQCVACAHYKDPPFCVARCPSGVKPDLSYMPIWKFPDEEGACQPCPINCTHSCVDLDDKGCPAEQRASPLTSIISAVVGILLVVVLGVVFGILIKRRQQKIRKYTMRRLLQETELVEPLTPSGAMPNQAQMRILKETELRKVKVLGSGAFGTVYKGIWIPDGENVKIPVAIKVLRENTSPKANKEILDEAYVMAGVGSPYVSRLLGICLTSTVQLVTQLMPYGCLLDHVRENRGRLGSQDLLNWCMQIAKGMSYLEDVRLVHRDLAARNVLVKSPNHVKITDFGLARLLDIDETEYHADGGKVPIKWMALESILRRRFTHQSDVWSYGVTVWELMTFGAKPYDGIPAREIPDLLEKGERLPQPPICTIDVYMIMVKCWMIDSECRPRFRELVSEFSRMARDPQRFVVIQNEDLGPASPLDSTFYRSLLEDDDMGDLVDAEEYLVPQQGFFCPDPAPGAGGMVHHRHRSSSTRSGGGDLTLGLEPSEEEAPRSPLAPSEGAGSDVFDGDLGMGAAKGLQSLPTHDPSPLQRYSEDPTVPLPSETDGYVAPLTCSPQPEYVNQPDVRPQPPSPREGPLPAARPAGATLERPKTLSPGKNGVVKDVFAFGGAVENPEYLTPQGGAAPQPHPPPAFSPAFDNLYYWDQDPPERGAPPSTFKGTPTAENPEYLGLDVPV

[5] = target: G protein-coupled receptor kinase 4 (Homo sapiens) (UniProt P32298); assay: Inhibition of GRK4 (unknown origin) assessed as residual activity at 100 nM by KINOMEscan analysis relative to control
Chain of G protein-coupled receptor kinase 4 (Homo sapiens) (P32298 whole entry, looked up, the tested form may be a part): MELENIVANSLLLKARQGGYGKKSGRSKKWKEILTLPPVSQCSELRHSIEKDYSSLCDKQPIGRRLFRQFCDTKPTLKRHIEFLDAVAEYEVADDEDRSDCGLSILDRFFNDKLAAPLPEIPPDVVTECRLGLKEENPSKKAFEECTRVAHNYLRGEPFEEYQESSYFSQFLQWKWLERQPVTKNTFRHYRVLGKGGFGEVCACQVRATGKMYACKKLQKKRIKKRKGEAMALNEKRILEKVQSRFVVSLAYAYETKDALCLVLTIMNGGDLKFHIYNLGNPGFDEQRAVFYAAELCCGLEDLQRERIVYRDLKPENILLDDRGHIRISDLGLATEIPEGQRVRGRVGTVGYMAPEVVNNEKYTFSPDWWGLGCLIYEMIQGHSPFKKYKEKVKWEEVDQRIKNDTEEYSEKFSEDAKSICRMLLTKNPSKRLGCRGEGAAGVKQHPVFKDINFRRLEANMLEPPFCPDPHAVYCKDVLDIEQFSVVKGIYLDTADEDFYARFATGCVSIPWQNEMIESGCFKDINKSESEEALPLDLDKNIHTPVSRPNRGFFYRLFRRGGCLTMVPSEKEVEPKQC

[6] = target: LIM domain kinase 1 (Homo sapiens) (UniProt P53667); assay: Inhibition of LIMK1 (unknown origin) assessed as residual activity at 100 nM by KINOMEscan analysis relative to control
Chain of LIM domain kinase 1 (Homo sapiens) (P53667 whole entry, looked up, the tested form may be a part): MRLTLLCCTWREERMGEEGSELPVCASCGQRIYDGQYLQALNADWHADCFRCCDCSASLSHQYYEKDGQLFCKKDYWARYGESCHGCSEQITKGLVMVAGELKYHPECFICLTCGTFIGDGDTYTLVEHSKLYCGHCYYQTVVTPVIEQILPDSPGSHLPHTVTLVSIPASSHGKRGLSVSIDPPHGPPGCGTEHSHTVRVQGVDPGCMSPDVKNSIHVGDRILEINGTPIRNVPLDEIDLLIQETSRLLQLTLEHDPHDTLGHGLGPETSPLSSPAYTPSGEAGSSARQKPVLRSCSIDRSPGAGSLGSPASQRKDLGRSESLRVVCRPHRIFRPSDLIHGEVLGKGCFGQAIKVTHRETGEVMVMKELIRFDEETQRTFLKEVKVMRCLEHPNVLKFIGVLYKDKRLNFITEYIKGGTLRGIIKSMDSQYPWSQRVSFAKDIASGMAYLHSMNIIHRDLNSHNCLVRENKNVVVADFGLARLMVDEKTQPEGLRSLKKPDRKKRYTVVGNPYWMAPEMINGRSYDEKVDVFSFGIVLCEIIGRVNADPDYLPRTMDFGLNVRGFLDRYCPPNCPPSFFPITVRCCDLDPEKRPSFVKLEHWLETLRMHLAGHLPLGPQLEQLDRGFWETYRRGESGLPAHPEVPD

[7] = target: Tyrosine-protein kinase Lyn (Homo sapiens) (UniProt P07948); assay: Inhibition of LYN (unknown origin) assessed as residual activity at 100 nM by KINOMEscan analysis relative to control
Chain of Tyrosine-protein kinase Lyn (Homo sapiens) (P07948 2-512 limits assumed): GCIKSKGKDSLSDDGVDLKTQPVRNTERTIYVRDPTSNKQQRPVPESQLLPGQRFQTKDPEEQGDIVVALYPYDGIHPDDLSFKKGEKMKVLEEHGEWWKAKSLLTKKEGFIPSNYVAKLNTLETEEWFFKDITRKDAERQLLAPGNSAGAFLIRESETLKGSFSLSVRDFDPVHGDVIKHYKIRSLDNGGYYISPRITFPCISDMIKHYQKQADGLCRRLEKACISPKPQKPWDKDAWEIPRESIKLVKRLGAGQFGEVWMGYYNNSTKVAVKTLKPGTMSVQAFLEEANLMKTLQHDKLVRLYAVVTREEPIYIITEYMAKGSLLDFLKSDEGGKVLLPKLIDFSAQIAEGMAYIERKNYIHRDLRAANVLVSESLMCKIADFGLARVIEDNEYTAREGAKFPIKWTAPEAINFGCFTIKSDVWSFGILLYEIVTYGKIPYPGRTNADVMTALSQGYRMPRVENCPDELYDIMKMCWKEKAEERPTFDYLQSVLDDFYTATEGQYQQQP

[8] = target: T3, Dual specificity mitogen-activated protein kinase kinase 6 (Homo sapiens) (UniProt P52564); assay: Inhibition of MEK6 (unknown origin) assessed as residual activity at 100 nM by KINOMEscan analysis relative to control
T3 sequence (whole entry): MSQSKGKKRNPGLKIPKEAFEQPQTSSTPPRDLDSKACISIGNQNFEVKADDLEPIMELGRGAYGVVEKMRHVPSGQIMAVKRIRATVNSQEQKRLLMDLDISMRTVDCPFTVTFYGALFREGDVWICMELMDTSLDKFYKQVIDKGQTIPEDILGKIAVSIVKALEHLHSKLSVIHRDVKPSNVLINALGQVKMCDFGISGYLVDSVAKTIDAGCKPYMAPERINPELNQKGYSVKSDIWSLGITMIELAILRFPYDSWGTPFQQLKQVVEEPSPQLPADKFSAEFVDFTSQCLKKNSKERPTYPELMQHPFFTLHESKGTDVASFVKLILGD

[9] = tested on: Hepatocyte growth factor receptor (Homo sapiens), P08581 [M1250T]; assay: Inhibition of MET M1250T mutant (unknown origin) assessed as residual activity at 100 nM by KINOMEscan analysis relative to control
[10] = target: T4, Serine/threonine-protein kinase 3 (Homo sapiens) (UniProt Q13188); assay: Inhibition of MST2 (unknown origin) assessed as residual activity at 100 nM by KINOMEscan analysis relative to control
T4 sequence (whole entry): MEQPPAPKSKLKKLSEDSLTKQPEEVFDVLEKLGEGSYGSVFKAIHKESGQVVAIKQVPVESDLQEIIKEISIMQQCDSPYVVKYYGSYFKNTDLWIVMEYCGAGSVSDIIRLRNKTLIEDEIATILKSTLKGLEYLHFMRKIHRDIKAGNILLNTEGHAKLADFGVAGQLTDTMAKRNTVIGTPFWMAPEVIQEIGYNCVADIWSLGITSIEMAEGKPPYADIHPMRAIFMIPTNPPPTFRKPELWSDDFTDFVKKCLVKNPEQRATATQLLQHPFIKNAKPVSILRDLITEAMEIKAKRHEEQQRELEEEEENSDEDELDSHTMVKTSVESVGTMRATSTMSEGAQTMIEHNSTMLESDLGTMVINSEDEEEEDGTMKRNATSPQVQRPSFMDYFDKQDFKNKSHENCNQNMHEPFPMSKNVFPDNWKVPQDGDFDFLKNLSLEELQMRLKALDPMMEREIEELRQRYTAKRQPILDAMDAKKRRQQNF

[11] = target: Phosphatidylinositol 4-phosphate 5-kinase type-1 alpha (Homo sapiens) (UniProt Q99755); assay: Inhibition of PIP5K1A (unknown origin) assessed as residual activity at 100 nM by KINOMEscan analysis relative to control
Chain of Phosphatidylinositol 4-phosphate 5-kinase type-1 alpha (Homo sapiens) (Q99755 whole entry): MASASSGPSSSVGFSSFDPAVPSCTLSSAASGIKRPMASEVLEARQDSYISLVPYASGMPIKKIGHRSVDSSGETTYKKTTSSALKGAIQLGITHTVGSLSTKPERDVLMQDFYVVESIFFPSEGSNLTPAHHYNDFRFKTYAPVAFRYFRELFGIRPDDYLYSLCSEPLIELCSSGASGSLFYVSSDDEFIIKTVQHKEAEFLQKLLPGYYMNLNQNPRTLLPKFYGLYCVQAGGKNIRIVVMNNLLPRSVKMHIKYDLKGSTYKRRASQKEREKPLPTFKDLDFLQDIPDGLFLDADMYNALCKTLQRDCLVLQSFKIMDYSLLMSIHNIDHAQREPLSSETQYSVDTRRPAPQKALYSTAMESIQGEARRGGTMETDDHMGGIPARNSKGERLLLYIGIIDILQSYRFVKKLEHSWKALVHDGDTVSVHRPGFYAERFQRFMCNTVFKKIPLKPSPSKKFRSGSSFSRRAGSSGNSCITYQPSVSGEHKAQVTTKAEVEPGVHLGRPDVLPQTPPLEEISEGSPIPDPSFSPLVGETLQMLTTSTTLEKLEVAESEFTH

[12] = target: Serine/threonine-protein kinase N1 (Homo sapiens) (UniProt Q16512); assay: Inhibition of PKN1 (unknown origin) assessed as residual activity at 100 nM by KINOMEscan analysis relative to control

SMILES | Activity (K562) | Activity (Homo sapiens) | Activity [1] [%] | Activity [2] [%] | Activity [3] [%] | Activity [4] [%] | Activity [5] [%] | Activity [6] [%] | Activity [7] [%] | Activity [8] [%] | Activity [9] [%] | Activity [10] [%] | Activity [11] [%] | Activity [12] [%]
CNCc1ccccc1-c1csc([C@@H](C)Nc2nc(C)nc3cc(OC)c(OC)cc23)c1 [BAY-293] | inactive |  |  |  |  |  |  |  |  |  |  |  |  | 
COc1cc2ncnc(N[C@H](C)c3cccc4ccccc34)c2cc1OC |  | Active | 99 | 100 | 80 | 84 | 62 | 81 | 84 | 98 | 95 | 92 | 90 | 92
